Experimental data as given in ChEMBL document CHEMBL1152213, “Design, synthesis and antiviral efficacy of a series of potent chloropyridyl ester-derived SARS-CoV 3CLpro inhibitors” (Bioorg Med Chem Lett, 2008).
pIC50: −log10 of the molar value. The source made the active and inactive calls. The calls are words filed in the database; no cut-off is given here.

Tests used:
SARS-CoV = assay: Antiviral activity against SARS-CoV Urbani in african green monkey Vero E6 cells assessed as cell viability after 48 hrs; format: functional, organism-based; settings: Severe acute respiratory syndrome-related coronavirus
[1] = molecular target: Replicase polyprotein 1a (Severe acute respiratory syndrome-related coronavirus) (UniProt P0C6U8); assay: Inhibition of SARS 3Clpro measured by rate of reaction
Outline: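 Full-length authentic enzyme at 100 nM in 50 mM HEPES pH 7.5 with 1 mM DTT and 0.01 mg/mL BSA. IC50 taken from reaction rates across increasing inhibitor concentrations.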

How did the pIC50 (SARS-CoV) turn out when `O=C(Oc1cncc(Cl)c1)c1ccc2[nH]ccc2c1` was run?
Its pIC50 is 6.51.

How did the pIC50 (SARS-CoV) turn out when `CC(C)(C)OC(=O)N[C@@H]1C(=O)N2[C@@H]1SC(C)(C)[C@@H]2C(=O)Oc1cncc(Cl)c1` was run?
The pIC50 was under 4.00.

How did the pIC50 (SARS-CoV) turn out when `O=C(On1nnc2ccccc21)c1ccc2[nH]ccc2c1` was run?
Its pIC50 is 6.70.

`CC(=O)n1ccc2c(C(=O)Oc3cncc(Cl)c3)cccc21` was tested. Which pIC50 (SARS-CoV) did it give?
Its pIC50 is 5.97.

What about the Activity [1] of the same compound?
Its Activity is “inactive”.

`O=C(Oc1cncc(Cl)c1)c1cccc2cc[nH]c12` was tested. Which pIC50 (SARS-CoV) did it give?
The pIC50 was 7.10.

With `CC(=O)n1ccc2cc(C(=O)Oc3cncc(Cl)c3)ccc21` as the compound, how does the pIC50 (SARS-CoV) read?
The pIC50 was 6.40.

What about the Activity [1] of the same compound?
The Activity was “inactive”.

`O=C(Oc1cncc(Cl)c1)c1ccc2cc[nH]c2c1` was tested. Which pIC50 (SARS-CoV) did it give?
The pIC50 was 6.64.

How did the pIC50 (SARS-CoV) turn out when `Cc1ccc(S(=O)(=O)n2ccc3cc(C(=O)Oc4cncc(Cl)c4)ccc32)cc1` was run?
The pIC50 was 6.43.

`CC(=O)N1Cc2ccccc2C[C@H]1C(=O)Oc1cncc(Cl)c1` was tested. Which pIC50 (SARS-CoV) did it give?
The pIC50 was 6.85.

With `O=C(Oc1cncc(Cl)c1)c1ccc2c(ccn2S(=O)(=O)c2cccc([N+](=O)[O-])c2)c1` as the compound, how does the pIC50 (SARS-CoV) read?
Its pIC50 is 7.05.
